Values after ≈ are worked out from the molar mass of the structure shown. Active and inactive are the calls of the source. The rule behind the calls is not given here.
Tests used:
[1] = tested on: Clostridium beijerinckii; assay: Antibacterial activity against Clostridium beijerinckii B504 incubated for 24 hrs by CLSI based broth microdilution method; assay type: functional
[2] = tested on: Enterococcus faecalis; assay: Antibacterial activity against Enterococcus faecalis V583 incubated for 20 hrs by CLSI based broth microdilution method; assay type: functional
[3] = tested on: Staphylococcus aureus; assay: Antibacterial activity against Staphylococcus aureus LMG 10147 incubated for 20 hrs by CLSI based broth microdilution method; assay type: functional
[4] = tested on: Clostridium perfringens; assay: Antibacterial activity against Clostridium perfringens CECT376 incubated for 24 hrs by CLSI based broth microdilution method; assay type: functional
[5] = Hemolytic activity in human erythrocytes at […] incubated for 1 hrs; assay type: toxicity, cell-based, Erythrocyte; conditions: erythrocytes, read-out: Activity
[6] = tested on: Clostridium botulinum; assay: Antibacterial activity against Clostridium botulinum CECT551 incubated for 24 hrs by CLSI based broth microdilution method; assay type: functional
[7] = tested on: Staphylococcus aureus; assay: Antibacterial activity against Staphylococcus aureus LMG 8224 incubated for 20 hrs by CLSI based broth microdilution method; assay type: functional
[8] = tested on: Staphylococcus aureus; assay: Antibacterial activity against Staphylococcus aureus LMG 15975 incubated for 20 hrs by CLSI based broth microdilution method; assay type: functional
[9] = tested on: Clostridium tetani; assay: Antibacterial activity against Clostridium tetani CECT 4629 incubated for 24 hrs by CLSI based broth microdilution method; assay type: functional
[10] = Cytotoxicity against human MRC5 cells assessed as cellular metabolism incubated for 72 hrs by MTT assay; assay type: toxicity, cell-based
How it was run: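 MRC-5 cells in DMEM (1 g/L glucose) with 10% heat-inactivated FBS, 2 mM glutamine, penicillin/streptomycin, at 37 °C, 5% CO2. 5 × 10^3 cells/well seeded with increasing compound concentrations, 72 h. MTT added for 4 h, formazan dissolved in DMSO, A570 read. Sigmoidal fit for 50% growth reduction vs untreated; three independent experiments in triplicate.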

[11] = tested on: Bacillus cereus; assay: Antibacterial activity against Bacillus cereus ATCC 10987 incubated for 20 hrs by CLSI based broth microdilution method; assay type: functional
[12] = tested on: Enterococcus faecalis; assay: Antibacterial activity against Enterococcus faecalis LMG 08222 incubated for 20 hrs by CLSI based broth microdilution method; assay type: functional
[13] = tested on: Bacillus cereus; assay: Antibacterial activity against Bacillus cereus ATCC 14579 incubated for 20 hrs by CLSI based broth microdilution method; assay type: functional
[14] = Antibacterial activity against Clostridium-ihumii AP5 incubated for 24 hrs by CLSI based broth microdilution method; assay type: functional
[15] = tested on: Clostridioides difficile; assay: Antibacterial activity against Clostridium difficile CECT531 incubated for 24 hrs by CLSI based broth microdilution method; assay type: functional
[16] = tested on: Enterococcus faecalis; assay: Antibacterial activity against Enterococcus faecalis LMG 16216 incubated for 20 hrs by CLSI based broth microdilution method; assay type: functional
[17] = tested on: Bacillus cereus; assay: Antibacterial activity against Bacillus cereus ATCC 10987 assessed as membrane potential change at 0.5 to 2X MIC incubated for 20 mins by DiSC3(5) staining based assay; assay type: functional, organism-based
How it was run: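 B. cereus grown in LB to OD600 1, washed in glucose-HEPES pH 7.4, OD600 0.5, loaded with 2 μM DiSC3(5) for 20 min at 37 °C for baseline. […] Gramicidin S positive control; untreated cells and dye-only medium negative controls; triplicate.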

[18] = tested on: Bacillus cereus; assay: Inhibition of electron transport chain in Bacillus cereus ATCC 10987 by measuring reduction of resazurin upto 120 min by resazurin dye based assay; conditions: DDE = dose-dependent effect
How it was run: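 B. cereus grown in LB to OD600 1, washed and resuspended in cMHB at OD600 0.2 with 100 μg/mL resazurin. Compounds added at the indicated concentrations; resorufin fluorescence (ex/em 550/590 nm) read every 5 min for 125 min. CCCP at 400, 200, 100 μM positive control; untreated cells and medium with resazurin negative controls; triplicate.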

[19] = tested on: Bacillus cereus; assay: Bactericidal activity against Bacillus cereus ATCC 10987 at 64 uM measured upto 24 hrs by CLSI based broth microdilution method; assay type: functional, organism-based
How it was run: (§1)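 Each well then used as a 10% inoculum into fresh cMHB and incubated at 37 °C for 24 h. No regrowth in the MIC range was scored bactericidal, regrowth bacteriostatic. Triplicate.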

[20] = tested on: Staphylococcus aureus; assay: Bactericidal activity against Staphylococcus aureus LMG 8224 at […] measured upto 24 hrs by CLSI based broth microdilution method; assay type: functional, organism-based; conditions: dose 128.0 µM
[21] = tested on: Enterococcus faecalis; assay: Bactericidal activity against Enterococcus faecalis V583 at 32 uM measured upto 24 hrs by CLSI based broth microdilution method; assay type: functional, organism-based; how it was run: as §1
[22] = tested on: Bacillus cereus; assay: Antibacterial activity against Bacillus cereus ATCC 10987 assessed as decrease in membrane integrity at 2x MIC incubated for 18 hrs by propidium iodide staining assay; assay type: functional, organism-based
How it was run: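 B. cereus grown 18 h in LB at 37 °C, washed in 5 mM HEPES pH 7.4 + 5 mM glucose, OD600 0.5, loaded with 10 μg/mL propidium iodide for 10 min. […] Gramicidin S positive control; triplicate.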

[23] = tested on: Bacillus cereus; assay: Antibacterial activity against Bacillus cereus ATCC 10987 assessed as reduction in intracellular ATP levels measured upto 120 min by BacTiter-Glo luminescent cell viability assay; assay type: functional, organism-based
How it was run: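 B. cereus grown in LB to OD600 1, washed in G-HEPES, resuspended in cMHB at OD600 0.25, treated with 32 μM compound at 37 °C. At 30, 60, 120 min samples mixed with BacTiter-Glo, 5 min room temperature, luminescence read. ATP normalized to OD600, as % of untreated control. CCCP 100 μM positive control; triplicate.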

[24] = tested on: Staphylococcus aureus; assay: Bactericidal activity against Staphylococcus aureus LMG 8224 at 16 uM measured upto 24 hrs by CLSI based broth microdilution method; assay type: functional, organism-based; how it was run: as §1
[25] = tested on: Staphylococcus aureus; assay: Bactericidal activity against Staphylococcus aureus LMG 8224 measured upto 24 hrs by CLSI based broth microdilution method; assay type: functional; how it was run: as §1
[26] = tested on: Enterococcus faecalis; assay: Bactericidal activity against Enterococcus faecalis V583 at 16 uM measured upto 24 hrs by CLSI based broth microdilution method; assay type: functional, organism-based; how it was run: as §1
[27] = tested on: Bacillus cereus; assay: Bactericidal activity against Bacillus cereus ATCC 10987 at 16 uM measured upto 24 hrs by CLSI based broth microdilution method; assay type: functional, organism-based; how it was run: as §1
[28] = tested on: Bacillus cereus; assay: Bactericidal activity against Bacillus cereus ATCC 10987 measured upto 24 hrs by CLSI based broth microdilution method; assay type: functional; how it was run: as §1
[29] = tested on: Enterococcus faecalis; assay: Bactericidal activity against Enterococcus faecalis V583 measured upto 24 hrs by CLSI based broth microdilution method; assay type: functional; how it was run: as §1
[30] = Selectivity index, ratio of IC50 for cytotoxicity against human MRC5 cells to MIC for antibacterial activity against Clostridium tetani; assay type: toxicity, cell-based; conditions: read-out: Selectivity Index
[31] = tested on: Escherichia coli; assay: Antimicrobial activity against Escherichia coli LMG […] in presence of outer membrane disturbing peptide L-11 incubated for 20 hrs by CLSI based broth microdilution method; assay type: functional
[32] = tested on: Escherichia coli; assay: Antimicrobial activity against Escherichia coli LMG […] incubated for 20 hrs by CLSI based broth microdilution method; assay type: functional
[33] = Selectivity index, ratio of IC50 for cytotoxicity against human MRC5 cells to MIC for antibacterial activity against Bacillus cereus; assay type: toxicity, cell-based; conditions: read-out: Selectivity Index
[34] = Selectivity index, ratio of IC50 for cytotoxicity against human MRC5 cells to MIC for antibacterial activity against Enterococcus faecalis; assay type: toxicity, cell-based; conditions: read-out: Selectivity Index
[35] = Selectivity index, ratio of IC50 for cytotoxicity against human MRC5 cells to MIC for antibacterial activity against Staphylococcus aureus; assay type: toxicity, cell-based; conditions: read-out: Selectivity Index

Molecule	MIC [1]	MIC [2]	MIC [3]	MIC [4]	hemolysis at 1 h, […] [5]	MIC [6]	MIC [7]	MIC [8]	MIC [9]	IC50 at 72 h [10]	MIC [11]	MIC [12]	MIC [13]	MIC [14]	MIC [15]	MIC [16]	Activity [17]	inhibition [18]	Activity [22]	Activity [24]	other results
CC(C)(C)[Si](C)(C)Oc1cc(O)cc(/C=C/c2ccc(O)cc2)c1	26.6 µM (≈ 9.11 µg/mL)	16 µM (≈ 5.48 µg/mL)	16 µM (≈ 5.48 µg/mL)	32 µM (≈ 11 µg/mL)	18.4%	16 µM (≈ 5.48 µg/mL)	16 µM (≈ 5.48 µg/mL)	16 µM (≈ 5.48 µg/mL)	6.6 µM (≈ 2.26 µg/mL)	2.7 µM	16 µM (≈ 5.48 µg/mL)	8 µM (≈ 2.74 µg/mL)	16 µM (≈ 5.48 µg/mL)	32 µM (≈ 11 µg/mL)	26.6 µM (≈ 9.11 µg/mL)	16 µM (≈ 5.48 µg/mL)					
GENTAMICIN		> 32 µM		> 32 µM			1 µM				4 µM				> 32 µM						
CC(C)[Si](Oc1ccc(/C=C/c2cc(O)cc(O)c2)cc1)(C(C)C)C(C)C																	Active	Dde	Active		Activity [19]: Active; Activity [20]: Active; Activity [21]: Active
CC(C)[Si](Oc1cc(O)cc(/C=C/c2ccc(O)cc2)c1)(C(C)C)C(C)C																	Active		Active	Active	Activity [23]: Active; MIC [25]: 32 µM (≈ 12.3 µg/mL); Activity [26]: Active; Activity [27]: Active; MIC [28]: 32 µM (≈ 12.3 µg/mL); MIC [29]: 32 µM (≈ 12.3 µg/mL)
CC(C)(C)[Si](C)(C)Oc1ccc(/C=C/c2cc(O)cc(O)c2)cc1	10.6 µM (≈ 3.63 µg/mL)	8 µM (≈ 2.74 µg/mL)	8 µM (≈ 2.74 µg/mL)	13.3 µM (≈ 4.56 µg/mL)	12.7%	13.3 µM (≈ 4.56 µg/mL)	8 µM (≈ 2.74 µg/mL)	8 µM (≈ 2.74 µg/mL)	5.3 µM (≈ 1.82 µg/mL)	15.5 µM	8 µM (≈ 2.74 µg/mL)	6.6 µM (≈ 2.26 µg/mL)	4 µM (≈ 1.37 µg/mL)	16 µM (≈ 5.48 µg/mL)	21.3 µM (≈ 7.3 µg/mL)	8 µM (≈ 2.74 µg/mL)	Active	Dde	Active	Active	selectivity ratio [30]: 2; MIC [31]: 13.3 µM; MIC [32]: > 128 µM; MIC [25]: 32 µM (≈ 11 µg/mL); selectivity ratio [33]: 2; selectivity ratio [34]: 2; Activity [26]: Active; Activity [27]: Active; MIC [28]: 32 µM (≈ 11 µg/mL); selectivity ratio [35]: 2; MIC [29]: 32 µM (≈ 11 µg/mL)

Reference: ChEMBL document CHEMBL5137029, “Chemically Tuning Resveratrol for the Effective Killing of Gram-Positive Pathogens” (J Nat Prod, 2022)
